Measurements taken from ChEMBL document CHEMBL1126740, “(S)- and (R)-8-(di-n-propylamino)-6,7,8,9-tetrahydro-3H-benz[e]indole-1-carbaldehyde: a new class of orally active 5-HT1A-receptor agonists” (J Med Chem, 1993).
Calls of active or inactive are those of the source. The calls are words filed in the database; no cut-off is given here.

How the values were obtained:
Rattus norvegicus [1] = assay: In vivo evaluation for 5-HTP accumulation in the hemispheres in male rats (sc); assay type: functional
Outline: (§1)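 Male Sprague-Dawley rats were pretreated with reserpine 5 mg/kg sc 18 h before dosing. DOPA and 5-HTP in limbic system, striatum and hemispheres were measured by HPLC with electrochemical detection. Dose-response curves used 4–6 dose levels (n = 4) for each region; ED50 was estimated graphically. Partial responses are given as the maximal % reduction at the highest dose tested.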

Rattus norvegicus [2] = assay: Maximal reduction in percent (Partial response) of DOPA accumulation rat hemispheres at highest test dose of 4.0 uM/kg (sc); assay type: functional; outline: as §1
Rattus norvegicus [3] = assay: In vivo evaluation for 5-HTP accumulation in the corpus striatum in male rats (sc); assay type: functional; outline: as §1
Rattus norvegicus [4] = species on record: Rattus norvegicus; assay: Compound was tested for 5-HT behavioral response in reserpine pretreated rats; +5HT syndrome; assay type: functional, organism-based
Outline: (§2)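 Male Sprague-Dawley rats (200–300 g) were given reserpine 5 mg/kg sc 18 h before testing, then the test drug sc in the neck (n = 4). Motor activity was recorded by photocells for 30 min, with gross behaviour observed throughout. 5-HT syndrome: flat body posture, extended limbs, reciprocal forepaw treading. DA response: locomotion and stereotypies.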

Rattus norvegicus [5] = assay: In vivo evaluation for 5-HTP accumulation in the limbic system in male rats (sc); assay type: functional; outline: as §1
Rattus norvegicus [6] = assay: In vivo evaluation for DOPA accumulation in the corpus striatum in male rats (sc); assay type: functional; outline: as §1
Rattus norvegicus [7] = assay: In vivo evaluation for DOPA accumulation in the limbic system in male rats (sc); assay type: functional; outline: as §1
Rattus norvegicus [8] = assay: In vivo evaluation for DOPA accumulation in the hemispheres in male rats at highest test dose of 50 uM/Kg (sc); inactive; assay type: functional, organism-based; outline: as §1
D(2) dopamine receptor [9] = target: T1, D(2) dopamine receptor (Rattus norvegicus, UniProt P61169); assay: Displacement of [3H]spiperone from dopamine receptor D2
T1 sequence (P61169 whole entry): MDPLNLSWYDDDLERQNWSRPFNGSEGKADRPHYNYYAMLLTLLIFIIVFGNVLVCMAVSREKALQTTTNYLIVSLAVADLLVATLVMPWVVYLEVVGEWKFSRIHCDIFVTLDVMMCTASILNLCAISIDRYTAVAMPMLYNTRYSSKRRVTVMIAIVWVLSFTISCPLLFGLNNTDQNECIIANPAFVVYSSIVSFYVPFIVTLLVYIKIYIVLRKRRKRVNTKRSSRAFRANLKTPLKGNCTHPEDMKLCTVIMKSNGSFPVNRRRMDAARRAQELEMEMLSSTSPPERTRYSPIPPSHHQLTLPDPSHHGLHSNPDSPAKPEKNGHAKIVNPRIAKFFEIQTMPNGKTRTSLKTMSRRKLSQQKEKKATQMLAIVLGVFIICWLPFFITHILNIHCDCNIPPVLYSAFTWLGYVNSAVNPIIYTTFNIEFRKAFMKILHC
Outline: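 Rat striatal membranes in 50 mM potassium phosphate buffer (3 mg original tissue) incubated with 0.5 nM [3H]spiperone for 10 min at 37 °C. Nonspecific binding was defined with 10 μM 6,7-ADTN. Ki was calculated by Cheng–Prusoff; triplicates, 3–7 experiments.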

Rattus norvegicus [10] = assay: In vivo evaluation for DOPA accumulation in the limbic system in male rats at highest test dose of 50 uM/Kg (sc); inactive; assay type: functional, organism-based; outline: as §1
Rattus norvegicus [11] = assay: In vivo evaluation for DOPA accumulation in the corpus striatum in male rats at highest test dose of 50 uM/Kg (sc); inactive; assay type: functional, organism-based; outline: as §1
Rattus norvegicus [12] = species on record: Rattus norvegicus; assay: Compound was tested for 5HT, Dopamine agonist mediated response in reserpine pretreated rats; mix DA, 5-HT syndrome; assay type: functional, organism-based; outline: as §2
Rattus norvegicus [13] = assay: Maximal reduction in percent (Partial response) of DOPA accumulation rat corpus striatum at highest test dose of 3.1 uM/Kg (sc); assay type: functional; outline: as §1
Rattus norvegicus [14] = assay: Maximal reduction in percent (Partial response) of DOPA accumulation rat limbic system at highest test dose of 3.1 uM/Kg (sc); assay type: functional
Rattus norvegicus [15] = assay: In vivo evaluation for DOPA accumulation in the hemispheres in male rats at highest dose tested; inactive; assay type: functional, organism-based; outline: as §1
Rattus norvegicus [16] = assay: In vivo evaluation for DOPA accumulation in the hemispheres in male rats (sc); assay type: functional; outline: as §1
Rattus norvegicus [17] = species on record: Rattus norvegicus; assay: Compound was tested for 5HT, Dopamine agonist mediated response in reserpine pretreated rats; no change; assay type: functional, organism-based; outline: as §2
Rattus norvegicus [18] = species on record: Rattus norvegicus; assay: Maximal reduction in percent (Partial response) of DOPA accumulation rat limbic system at highest test dose; inactive; assay type: functional, organism-based
[19] = Maximum concentration of the drug at 2 umol/dg administered intravenously; assay type: ADME, organism-based; design: route intravenous; conditions: in vivo, iv
Outline: (§3)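 Male Sprague-Dawley rats (300 g) with arterial catheters were dosed 24 h after surgery; orally dosed rats were starved 18 h beforehand. Blood was sampled at intervals up to 12 h and analysed by HPLC with fluorescence detection (ex 285, em 365) or by GC/MS. Cmax is in pmol/mL and tmax in min, mean ± SEM, n = 4–6.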

Rattus norvegicus [20] = assay: In vivo evaluation for DOPA accumulation in the hemispheres in male rats at highest test dose; inactive; assay type: functional, organism-based; outline: as §1
Rattus norvegicus [21] = assay: In vivo evaluation for 5-HTP accumulation in the corpus striatum in male rats (po); assay type: functional; outline: as §1
[22] = Ratio of ED50 values when the compound was administered subcutaneously to that of peroral administration; assay type: ADME
Outline: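 Male Sprague-Dawley rats (200–300 g) pretreated with reserpine (5 mg/kg sc, 18 h earlier). Compound given sc or po. 5-HTP accumulation in the limbic system was measured by HPLC with electrochemical detection. ED50 values came from dose-response curves of 4–6 dose levels (n = 4), and the sc ED50 was divided by the po ED50.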

Rattus norvegicus [23] = assay: Maximal reduction in percent (Partial response) of DOPA accumulation rat limbic system at highest test dose of 12.5 uM/Kg (sc); assay type: functional
[24] = Bioavailability in rat; assay type: ADME, organism-based; conditions: in vivo
Outline: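 Blood was drawn at intervals up to 12 h and assayed by HPLC-fluorescence or GC/MS against spiked blank-blood standards. F is the ratio of oral to intravenous areas under the blood concentration-time curves; n = 4–6.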

[25] = Time taken to reach the maximum concentration of compound at 2 uM/dg administered intravenously; assay type: ADME, organism-based; conditions: in vivo, iv; outline: as §3
[26] = Half life of compound at 2 uM/dg administered intravenously; assay type: ADME, organism-based; conditions: in vivo, iv
Outline: (§4)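 Male Sprague-Dawley rats (300 g) carrying arterial catheters, used 24 h after surgery; animals dosed orally were starved 18 h beforehand. Blood was sampled at intervals up to 12 h after dosing. Drug levels were measured by HPLC with fluorescence detection (ex 285, em 365) or by GC/MS, calibrated against spiked blank blood. AUC was taken from concentration-time curves; n = 4–6.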

[27] = target: T2, 5-hydroxytryptamine receptor 1A (Rattus norvegicus, UniProt P19327); assay: In vitro binding affinity against 5-hydroxytryptamine 1A receptor using [3H]8-OH-DPAT
T2 sequence (P19327 whole entry): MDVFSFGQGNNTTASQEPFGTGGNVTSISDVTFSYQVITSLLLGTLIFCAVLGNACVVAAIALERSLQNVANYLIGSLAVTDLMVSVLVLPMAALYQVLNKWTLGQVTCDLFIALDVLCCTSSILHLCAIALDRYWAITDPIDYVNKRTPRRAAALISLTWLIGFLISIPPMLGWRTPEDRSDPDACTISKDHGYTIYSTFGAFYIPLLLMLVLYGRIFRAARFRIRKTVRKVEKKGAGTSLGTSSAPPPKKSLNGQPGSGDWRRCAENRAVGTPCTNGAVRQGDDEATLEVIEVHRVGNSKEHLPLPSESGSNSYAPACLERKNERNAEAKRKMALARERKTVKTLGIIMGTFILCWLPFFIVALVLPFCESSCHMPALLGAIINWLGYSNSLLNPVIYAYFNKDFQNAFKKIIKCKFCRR
Outline: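 Rat whole-brain membranes (brainstem and cerebellum removed) in 50 mM Tris pH 8.0 containing NaCl, CaCl2, MgCl2 and 10 μM pargyline, 10 mg tissue per tube. Nonspecific binding was defined with 10 μM 5-HT. IC50 was taken by semi-log linear regression and Ki by Cheng–Prusoff; triplicates.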

[28] = Area under curve at 2 uM/dg administered intravenously; assay type: ADME; conditions: iv; outline: as §4
Rattus norvegicus [29] = assay: In vivo evaluation for 5-HTP accumulation in the hemispheres in male rats (po); assay type: functional; outline: as §1
D(2) dopamine receptor [30] = target: D(2) dopamine receptor (Homo sapiens, UniProt P14416); assay: In vitro binding affinity against dopamine receptor D2 using [3H]raclopride as radioligand in CHO cells (sc); assay type: cell-based, Cricetulus griseus
D(2) dopamine receptor (Homo sapiens, UniProt P14416), sequence (P14416 whole entry): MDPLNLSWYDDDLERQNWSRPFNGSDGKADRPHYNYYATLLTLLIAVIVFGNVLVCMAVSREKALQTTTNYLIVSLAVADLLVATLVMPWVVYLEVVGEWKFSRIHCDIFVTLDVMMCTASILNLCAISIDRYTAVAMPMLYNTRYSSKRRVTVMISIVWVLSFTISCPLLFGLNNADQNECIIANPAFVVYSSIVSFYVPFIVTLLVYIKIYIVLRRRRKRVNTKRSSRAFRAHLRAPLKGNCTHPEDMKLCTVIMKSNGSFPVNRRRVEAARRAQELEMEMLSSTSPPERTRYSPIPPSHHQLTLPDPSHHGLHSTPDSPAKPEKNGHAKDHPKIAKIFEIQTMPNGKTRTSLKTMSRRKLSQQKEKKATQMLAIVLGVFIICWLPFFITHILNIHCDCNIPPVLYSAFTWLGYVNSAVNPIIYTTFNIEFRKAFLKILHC

Rattus norvegicus [31] = species on record: Rattus norvegicus; assay: Maximal reduction in percent (Partial response) of DOPA accumulation rat corpus striatum at highest test dose; inactive; assay type: functional, organism-based; outline: as §1
[32] = target: T3, 5-hydroxytryptamine receptor 1A (Mus musculus, UniProt Q64264); assay: In vitro binding affinity against 5-hydroxytryptamine 1A receptor using [3H]-8-OH-DPAT as radioligand in CHO cells (sc); assay type: cell-based, Cricetulus griseus
T3 sequence (Q64264 whole entry): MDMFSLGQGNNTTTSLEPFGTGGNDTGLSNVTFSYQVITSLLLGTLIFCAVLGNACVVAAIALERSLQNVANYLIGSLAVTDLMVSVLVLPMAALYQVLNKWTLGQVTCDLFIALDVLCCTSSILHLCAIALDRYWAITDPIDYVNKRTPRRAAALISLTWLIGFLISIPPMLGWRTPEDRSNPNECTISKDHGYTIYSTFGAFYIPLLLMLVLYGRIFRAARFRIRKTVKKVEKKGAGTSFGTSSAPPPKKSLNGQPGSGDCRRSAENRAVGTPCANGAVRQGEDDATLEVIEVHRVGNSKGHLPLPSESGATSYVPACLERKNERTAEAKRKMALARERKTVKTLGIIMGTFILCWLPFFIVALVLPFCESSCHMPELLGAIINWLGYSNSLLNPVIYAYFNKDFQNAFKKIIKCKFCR

Rattus norvegicus [33] = assay: Maximal reduction in percent (Partial response) of DOPA accumulation rat corpus striatum at highest test dose of 12.5 uM/Kg (sc); assay type: functional; outline: as §1
Rattus norvegicus [34] = assay: In vivo evaluation for 5-HTP accumulation in the limbic system in male rats (po); assay type: functional; outline: as §1
Rattus norvegicus [35] = species on record: Rattus norvegicus; assay: Maximal reduction in percent (Partial response) of DOPA accumulation rat hemispheres at highest test dose; inactive; assay type: functional, organism-based; outline: as §1
[36] = Area under curve at 10 uM/dg administered perorally; assay type: ADME; conditions: po; outline: as §4
[37] = Maximum concentration of the drug at 10 umol/dg administered perorally; assay type: ADME, organism-based; design: route oral; conditions: in vivo, po; outline: as §3
Rattus norvegicus [38] = assay: Maximal reduction in percent (Partial response) of DOPA accumulation rat lhemispheres at highest test dose of 2.0 uM/Kg (sc); assay type: functional; outline: as §1
Rattus norvegicus [39] = assay: Maximal reduction in percent (Partial response) of DOPA accumulation rat limbic system at highest test dose of […] (sc); assay type: functional
Rattus norvegicus [40] = assay: In vivo evaluation for DOPA accumulation in the hemispheres in male rats at highest test dose of 12.5 uM/Kg (sc); inactive; assay type: functional, organism-based; outline: as §1
D(2) dopamine receptor [41] = target: T1, D(2) dopamine receptor; assay: In vitro binding affinity against dopamine receptor D2 using [3H]-Raclopride as radioligand in CHO cells (sc); assay type: cell-based

Compound	ED50 (Rattus norvegicus [1]) [µmol/kg]	ED50 (Rattus norvegicus [3]) [µmol/kg]	Behavioral response (Rattus norvegicus [4])	ED50 (Rattus norvegicus [5]) [µmol/kg]	ED50 (Rattus norvegicus [6]) [µmol/kg]	ED50 (Rattus norvegicus [7]) [µmol/kg]	Ki (D(2) dopamine receptor [9]) [nM]	Behavioral response (Rattus norvegicus [12])	other results
CN(C)C1CCc2ccc3[nH]ccc3c2C1 (racemic)	0.4	0.3	Active	0.3	0.4	0.3			Reduction (Rattus norvegicus [2]): 34%
CCCN(CCC)[C@H]1CCc2cccc(O)c2C1	0.077	0.065	Active	0.061			5070		ED50 (Rattus norvegicus [8]): inactive; ED50 (Rattus norvegicus [10]): inactive; ED50 (Rattus norvegicus [11]): inactive
CCCN(CCC)[C@H]1CCc2ccc3[nH]ccc3c2C1	0.2	0.3		0.16			146	Active	Reduction (Rattus norvegicus [13]): 37%; Reduction (Rattus norvegicus [14]): 31%; ED50 (Rattus norvegicus [15]): inactive
CN(C)[C@H]1CCc2ccc3[nH]ccc3c2C1	2.7	3.9		3.9	8	4.2			ED50 (Rattus norvegicus [16]): 13 µmol/kg; Behavioral response (Rattus norvegicus [17]): inactive
CCCN(CCC)[C@@H]1CCc2cccc(O)c2C1	0.05	0.047	Active	0.036			826		ED50 (Rattus norvegicus [8]): inactive; ED50 (Rattus norvegicus [10]): inactive; ED50 (Rattus norvegicus [11]): inactive
CCCN(CCC)[C@H]1CCc2ccc3[nH]cc(C(C)=O)c3c2C1	0.095	0.08	Active	0.09			3590		ED50 (Rattus norvegicus [18]): inactive; Cmax [19]: 849 pM ml-1; ED50 (Rattus norvegicus [20]): inactive; ED50 (Rattus norvegicus [21]): 1.1 µmol/kg; Ratio [22]: 18; Reduction (Rattus norvegicus [23]): 37%; bioavailability [24]: 72%; Tmax at 2 µM [25]: 2 min; half-life at 2 µM [26]: 60 min; Ki [27]: 2 nM; AUC [28]: 607 pM/h/g; ED50 (Rattus norvegicus [29]): 1.1 µmol/kg; Ki (D(2) dopamine receptor [30]): 423 nM; ED50 (Rattus norvegicus [31]): inactive; Ki [32]: 0.2 nM; Reduction (Rattus norvegicus [33]): 25%; ED50 (Rattus norvegicus [34]): 0.5 µmol/kg; ED50 (Rattus norvegicus [35]): inactive; AUC [36]: 2224 pM/h/g; Cmax [37]: 606 pM ml-1
CN(C)[C@@H]1CCc2ccc3[nH]ccc3c2C1	0.4	0.1		0.4	0.4	0.3		Active	Reduction (Rattus norvegicus [38]): 30%
CCCN(CCC)[C@@H]1CCc2ccc3[nH]ccc3c2C1	0.41	0.25		0.2	0.16		100	Active	Reduction (Rattus norvegicus [39]): 37%; ED50 (Rattus norvegicus [15]): inactive
CCCN(CCC)C1CCc2ccc3[nH]cc(C=O)c3c2C1 (racemic)	0.067	0.054	Active	0.06	1.8	0.47	120		ED50 (Rattus norvegicus [40]): inactive; Ki (D(2) dopamine receptor [41]): 40 nM
